KCNQ1 act: potentiators or activators of human KCNQ1 potassium channel; P51787; B-score at 10 µM; CHO-K1 KCNQ1, thallium flux FluxOR fluorescence; stronger effect = higher value; 0.35% of 310,000 active;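 active means fluorescence ratio B-score, a plate-corrected score, at least three library SD, with initial intensity B-score within 5 SD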
Target sequence (P51787 whole entry, looked up): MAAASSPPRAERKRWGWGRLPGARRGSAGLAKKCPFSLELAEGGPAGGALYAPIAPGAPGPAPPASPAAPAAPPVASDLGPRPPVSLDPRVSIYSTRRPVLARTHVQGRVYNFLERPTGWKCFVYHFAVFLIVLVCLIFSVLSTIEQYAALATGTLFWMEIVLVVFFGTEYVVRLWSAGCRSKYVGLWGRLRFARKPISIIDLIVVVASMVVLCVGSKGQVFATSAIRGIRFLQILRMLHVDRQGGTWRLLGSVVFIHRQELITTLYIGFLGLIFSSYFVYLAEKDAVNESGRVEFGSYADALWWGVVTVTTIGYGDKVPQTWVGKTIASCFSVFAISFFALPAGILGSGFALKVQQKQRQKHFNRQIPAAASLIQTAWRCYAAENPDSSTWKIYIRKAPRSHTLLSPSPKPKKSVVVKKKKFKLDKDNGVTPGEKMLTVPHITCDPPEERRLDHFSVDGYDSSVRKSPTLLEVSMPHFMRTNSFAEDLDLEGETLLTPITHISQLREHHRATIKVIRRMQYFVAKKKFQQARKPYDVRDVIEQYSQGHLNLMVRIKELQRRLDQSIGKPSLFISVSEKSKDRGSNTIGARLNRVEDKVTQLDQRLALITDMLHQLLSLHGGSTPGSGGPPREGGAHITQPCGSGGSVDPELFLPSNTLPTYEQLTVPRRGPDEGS
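Assay system: CHO-K1 cells stably expressing KCNQ1. Medium: assay buffer for compound exposure, DMSO matched across wells. Timing: 37 °C overnight plating, 90-min dark dye load, 20-min compound pretreatment. Signal: kinetic FluxOR fluorescence, 10 s baseline plus 110 s post-stimulus.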
KCNK9 inh: blocks the human KCNK9 two-pore domain potassium channel | Q9NPC2 | HEK293 KCNK9, FluxOR thallium flux fluorescence; stronger effect = lower value | B-score at 10 µM | 1.2% of 310,000 active;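 active means ratio B-score over 3 SD below the library mean, with starting fluorescence within 5 SD of its mean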;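 further: negative B-score means less thallium flux so channel inhibition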
Kir21 inh: Kir2.1 (mouse) channel inhibition; P35561; HEK293-Kir2.1, FluxOR thallium flux fluorescence; stronger effect = lower value; B-score at 10 µM; 0.85% of 310,000 active; AID 1672;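 active means fluorescence ratio B-score at or below minus 3 SD of library scores, with starting-brightness B-score within 2 SD, cut at about -4.2 in these data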;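 further: channel flux triggered by added potassium and thallium sulfate stimulus; B-score of peak minus minimum fluorescence over baseline after thallium stimulus; more negative B-score means stronger Kir2.1 block with less thallium influx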
KCNQ1 block: inhibitors of human KCNQ1 potassium channel. 1.3% of 310,000 active. CHO-K1 KCNQ1, FluxOR thallium flux fluorescence; stronger effect = higher value. P51787. B-score at 10 µM;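 active means compounds whose thallium flux B-score, printed positive for inhibition, exceeds three library SD while starting fluorescence stays within three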;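 further: channel opened by potassium depolarization with thallium stimulus after 20 min compound exposure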
KCNK3 inh: human KCNK3 channel inhibition, primary screen; O14649; CHO-KCNK3 thallium flux, FluxOR fluorescence; stronger effect = lower value; B-score at 10 µM; 0.84% of 340,000 active;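 active means B-score under library mean minus 4 SD, starting fluorescence ratio at most library mean plus 5 SD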;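 further: more negative B-score means stronger inhibition of thallium flux through KCNK3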
hERG rescue: shields human hERG channel from block by proarrhythmic agents. AID 1511. activation (rescue from dofetilide block), less the hit threshold, % at 10 µM. CHO-hERG, FluxOR thallium flux, dofetilide IC70 present. 0.51% of 310,000 active;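 active means activation above the mean of controls blocked by dofetilide plus 5 SD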;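 further: thallium influx through hERG after potassium depolarization seen as dye fluorescence rise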
KCNK9 inh conf: confirmation of human KCNK9 potassium channel inhibitors; 43% of 4,900 active; shares compounds with KCNK9 inh; HEK293 KCNK9 cells, FluxOR thallium flux fluorescence; inhibition, % at 10 µM;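 active means thallium signal inhibited by more than 5 SD of the compound-free buffer control wells, on both duplicate plates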;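 further: 0% = assay buffer control wells without compound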
Kir2-1 spec: tests whether KCNK9 modulators also affect mouse Kir2.1; shares compounds with KCNK9 inh; Kir2.1 cells, FluxOR thallium flux fluorescence; 4% of 4,900 active; inhibition, % at 10 µM;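 active means thallium signal drop more than 5 SD beyond the mean of the no-compound control wells, seen in both duplicate plates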;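 further: signal is fluorescence rise after thallium addition divided by baseline fluorescence; plate controls were assay buffer only for no effect and full block by chlorpromazine control for full effect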
KCNK9 uninduced: second check of KCNK9 modulator effects in non-induced HEK293 cells | shares compounds with KCNK9 inh | FluxOR thallium flux | inhibition, % at 10 µM | 40% of 4,900 active | AID 492997;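 active means thallium signal drop beyond 5 SD of the untreated control mean, on both duplicate plates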;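 further: plate controls were buffer only IC0 wells for no effect and SID17386958 at its maximal inhibitory level for full effect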
An asterisk follows results filed as active; i = inactive; / = not tested or not shown. Most compounds without a hit are left out; they make up all but 3.8% or so of the library.

SMILES | KCNQ1 act | KCNK9 inh | Kir21 inh | KCNQ1 block | KCNK3 inh | hERG rescue | KCNK9 inh conf | Kir2-1 spec | KCNK9 uninduced
O=C1c2[nH]nc(-c3ccccc3O)c2C(c2cccc(O)c2)N1Cc1ccco1 (centres undefined) | i | -8.4* | -0.55 | i | i | -15 | 26%* | i | 30%*
C=CCCC1(C)C(=O)N(c2ccccc2)c2ccccc21 (centres undefined) | i | -8.9* | -6* | i | i | -8 | 42%* | i | 39%*
Cc1ccc(SCCN2CCN(Cc3ccccc3)CC2)cc1 | i | i | -4.3 | i | i | -8 | i | i | i
CCOC(=O)c1c(NC(=O)c2nn(CC)cc2Br)c(C#N)nn1-c1ccccc1 | i | -9.3* | -0.53 | i | i | -9 | 30%* | i | 33%*
CCCCC1(c2ccc(F)cc2)NC(=O)N(CC(=O)N2CCN(C(=O)c3ccco3)CC2)C1=O (centres undefined) | i | i | -0.1 | i | i | -10 | / | / | /
CCOC(=O)c1cnn(-c2nc(SC)nc3sc4c(c23)CCCC4)c1N | 12* | -16* | 3.4 | i | i | 9.2* | 66%* | i | 33%*
CC1(C)Cc2cccc(OCC(=O)NCCOc3ccccc3)c2O1 | i | i | -2.6 | i | i | -11 | / | / | /
Cc1ccccc1C(=O)Oc1ccc2ccc(O)cc2c1 | i | i | 0.38 | i | i | -7 | / | / | /
O=C(COCc1cc(-c2ccc3c(c2)OCO3)on1)N1CCN(c2ccccc2)CC1 | i | i | -0.67 | i | i | -6 | / | / | /
O=c1ccc(-c2ccccc2)nn1Cc1ccccc1 | i | i | 0.3 | i | i | -2 | / | / | /
Cc1noc(C)c1COC(=O)c1ccccc1NC(=O)c1ccco1 | i | i | 0.64 | i | i | -18 | / | / | /
Cc1nn(-c2ccccc2)c(N)c1Sc1cccc([N+](=O)[O-])c1 | i | -13* | 0.55 | i | i | -9 | 66%* | i | 29%*
O=C(Nc1ccc(F)cc1)c1nc(S(=O)(=O)Cc2ccccc2)ncc1Cl | i | -9* | -1.2 | i | i | -21 | 47%* | i | i
COC(=O)C(C)Oc1cc(C)ccc1COc1ccc(-n2nc(C)n(C(F)F)c2=O)cc1 (centres undefined) | i | i | 0.35 | i | i | -8 | i | i | i
C=CCSc1nnc(CCCCCN2C(=O)c3cccc4cccc(c34)C2=O)o1 | i | i | 0.81 | i | i | -10 | i | 35%* | i
COc1ccccc1N1C(C)=CC(=C(C#N)c2nc3ccccc3s2)C=C1C | i | -8.4* | -3.5 | i | i | -10 | 37%* | i | 70%*
O=C(COc1ccccc1)Nc1ccc(-c2ccc(N3CCOCC3)nn2)cc1 | i | i | -1.8 | i | i | -6 | / | / | /
CC(C)/C=C/C(=O)N1CCCC(N2CCN(c3ccccc3F)CC2)C1 (centres undefined) | i | i | -0.7 | i | i | -6 | i | i | i
O=C(O)CN1C(=O)/C(=C\c2cc([N+](=O)[O-])ccc2OCc2ccccc2Cl)SC1=S | i | i | -0.74 | i | i | -5 | i | i | i
COC(=O)c1sc(-c2ccc(C(C)(C)C)cc2)cc1NC(=O)c1ccccc1C(=O)O | i | i | 0.02 | i | i | -26 | i | i | i
O=C(O)/C=C/C(=O)Nc1ccc(OC(F)(F)F)cc1 | i | i | 0.03 | i | i | -2 | / | / | /
O=C(NCC1CCCO1)C1CCCN1C(=O)Nc1ccc(Cl)c(Cl)c1 (centres undefined) | i | i | 0.23 | i | i | -14 | / | / | /
O=C(Nc1ccc(F)cc1)c1sccc1SCc1cccc(C(F)(F)F)c1 | i | -13* | -1.9 | i | i | -9 | 62%* | 46%* | 48%*
C/C(=N/OC(=O)c1ccccc1Br)c1ccc(C)cc1 | i | -12* | 0.82 | i | i | -11 | 58%* | i | 34%*
Fc1ccc2c(c1)Sc1ccc(Cl)cc1CC2N1CCN(CCC2OCCO2)CC1 (centres undefined) | i | i | -0.56 | i | i | -27 | i | i | i
SMILES | KCNQ1 act | KCNK9 inh | Kir21 inh | KCNQ1 block | KCNK3 inh | hERG rescue | KCNK9 inh conf | Kir2-1 spec | KCNK9 uninduced
N/C(=N\OC(=O)Cc1ccc(-c2ccccc2)cc1)c1ccncc1 | i | i | -0.96 | i | i | -6 | 30%* | i | i
Cc1ccc(C(C)C)c(OCCNCCc2ccccc2)c1 | i | i | -9.9* | i | i | -18 | i | 50%* | i
CN(Cc1c(C(=O)N2CCc3ccccc3C2)nc2ccc(Cl)cn12)C(C1CC1)C1CC1 | i | i | -3.7 | i | i | -16 | / | / | /
O=C1OC(c2ccc(O)cc2)(c2ccccc2O)c2ccccc21 (centres undefined) | / | / | / | / | i | / | / | / | /
CC1(C)C(C=C(Cl)Cl)C1C(=O)N/N=C/c1ccccc1F (centres undefined) | i | -9.5* | -1.7 | i | i | -13 | i | i | 27%*
Cc1ccc(C(=O)N2[C@@H]3CN(C)C(=O)[C@@]2(Cc2ccccc2)[C@H]2C(=O)N(Cc4ccccc4)C(=O)[C@@H]32)cc1 | / | / | / | / | i | / | / | / | /
CC(=O)N1CC(c2ccccc2)C(c2ccc(Cl)cc2)=N1 (centres undefined) | i | -9* | -0.82 | i | i | -7 | i | i | i
CCN(CCCn1c(SCC#N)nc2ccccc2c1=O)c1ccccc1 | i | -11* | 0.61 | i | -9.3* | -15 | 44%* | i | 28%*
Cc1ccc(CN2CCN(/N=C/C(Br)=C\c3ccccc3)CC2)cc1 | 16* | i | -0.37 | i | i | 2 | i | i | i
COc1ccc(-c2nc(SC)n(S(=O)(=O)c3ccccc3)n2)cc1 | i | i | -1.4 | i | i | -4 | / | / | /
COc1ccc(/C=C/C(O)=C2/C(=O)N(C)C3(C)CC2c2ccccc2O3)cc1 (centres undefined) | i | -10* | 0.69 | i | i | -12 | 41%* | i | 30%*
CCCn1cnc2scc(-c3ccc(C)c(C)c3)c2c1=O | i | i | -0.92 | i | i | -8 | i | i | i
